Measured values from different studies.
Lines come from different studies, so protocols differ. In brackets after ≈: the same amount, converted by molar mass.

Cc1c2cnccc2c(C)c2c1c1ccccc1n2Cc1ccccc1
IC50 (MDA-MB-468; cell growth or viability, MTT): 18 µM

Nc1nc(Cl)c2ncn([C@@H]3O[C@H](CO)[C@@H](O)[C@H]3O)c2n1
IC50 (Severe acute respiratory syndrome coronavirus; plaque formation, inhibitor; Vero C1008): > 300 µM

COC(=O)c1cc(-c2cccc(NC(=O)NCc3ccccc3)c2)on1
MIC (Escherichia coli; microbial growth, broth dilution; ATCC25922): > 64 µg/mL

Cc1ccc2nc(-c3ccc([N+](=O)[O-])cc3)n(Cc3ccccc3Cl)c2c1
MIC (Staphylococcus aureus; microbial growth, broth dilution; ATCC43300 MRSA; drug-resistant strain): 64 µg/mL (≈ 169 µM)

Nc1ncnc2c([C@@H]3N[C@H](CO)[C@@H](O)[C@H]3O)c[nH]c12
inhibition (Severe acute respiratory syndrome coronavirus; viral replication, inhibitor; Vero 76; 3 µM): 0%

CCOC(=O)c1cc(-c2cccc(NC(=O)Nc3ccc(Cl)c(Cl)c3)c2)on1
MIC (Escherichia coli; microbial growth, broth dilution; ATCC25922): > 64 µg/mL

Cc1ccc2nc(-c3ccccc3Cl)[nH]c2c1
MIC (Staphylococcus aureus; microbial growth, broth dilution; ATCC43300 MRSA; drug-resistant strain): 256 µg/mL (≈ 1050 µM)

COC(=O)c1cc(-c2cccc(NC(=S)Nc3ccc(F)c(Cl)c3)c2)on1
MIC (Escherichia coli; microbial growth, broth dilution; ATCC25922): > 64 µg/mL

c1ccc2[nH]c(-c3ccc4c(c3)OCO4)nc2c1
MIC (Staphylococcus aureus; microbial growth, broth dilution; ATCC43300 MRSA; drug-resistant strain): 256 µg/mL (≈ 1070 µM)

O=C(O)c1cn(C2CC2)c2cc(N3CCNCC3)c(F)cc2c1=O
MBC (Escherichia coli; microbial killing): 19 µM (≈ 6.3 µg/mL)

O=C(NCCc1c[nH]c2ccccc12)C(=O)c1cn(Cc2ccc(Cl)cc2)c2ccc(Br)cc12
IC50 (C4-2; cell growth or viability, MTT): > 100 µM

C=CCn1c(-c2ccc(OC)c(OC)c2)nc2ccccc21
MIC (Staphylococcus aureus; microbial growth, broth dilution; ATCC43300 MRSA; drug-resistant strain): 128 µg/mL (≈ 435 µM)

OC[C@@H]1C[C@@H](O)[C@H](n2cnc3c(Cl)ncnc32)O1
IC50 (Severe acute respiratory syndrome coronavirus; plaque formation, inhibitor; Vero C1008): > 300 µM

COC(=O)c1cc(-c2cccc(NC(=S)Nc3ccccc3Cl)c2)on1
MIC (Escherichia coli; microbial growth, broth dilution; ATCC25922): > 64 µg/mL

COc1cccc(-c2nc3ccccc3n2Cc2ccccc2)c1
MIC (Staphylococcus aureus; microbial growth, broth dilution; ATCC43300 MRSA; drug-resistant strain): 256 µg/mL (≈ 814 µM)

COC(=O)c1cc(-c2cccc(NC(=O)Nc3ccc(OC)cc3)c2)on1
MIC (Escherichia coli; microbial growth, broth dilution; ATCC25922): > 64 µg/mL

COc1ccc(-c2nc3ccccc3[nH]2)cc1O
MIC (Staphylococcus aureus; microbial growth, broth dilution; ATCC43300 MRSA; drug-resistant strain): 256 µg/mL (≈ 1070 µM)

OC[C@H]1O[C@@H](n2cnc3c(Cl)ncnc32)C[C@@H]1O
IC50 (Severe acute respiratory syndrome coronavirus; plaque formation, inhibitor; Vero C1008): > 300 µM

COC(=O)c1cc(-c2cccc(NC(=S)Nc3ccc(OC)cc3)c2)on1
MIC (Escherichia coli; microbial growth, broth dilution; ATCC25922): > 64 µg/mL

CCCCCCCCCOc1ccc2[nH]cc(CCN)c2c1
IC50 (HN-6; cell growth or viability; 72 h): 15.9 µM

O=C(NCCc1c[nH]c2ccccc12)C(=O)c1cn(Cc2ccc(F)cc2)c2ccccc12
IC50 (C4-2; cell growth or viability, MTT): > 100 µM

COC(=O)c1cc(-c2cccc(NC(=S)Nc3ccc([N+](=O)[O-])cc3)c2)on1
MIC (Escherichia coli; microbial growth, broth dilution; ATCC25922): > 64 µg/mL

Cn1cnc2nc(NCc3ccc(Cl)c(Cl)c3)[nH]c(=O)c21
MIC (Lactobacillus acidophilus; microbial growth, agar dilution; 48 h): 8 µg/mL (≈ 24.7 µM)

C=CCn1c(-c2ccc(Cl)cc2)nc2ccc(C)cc21
MIC (Staphylococcus aureus; microbial growth, broth dilution; ATCC43300 MRSA; drug-resistant strain): 32 µg/mL (≈ 113 µM)

COC(=O)c1cc(-c2cccc(NC(=O)Nc3ccc(Cl)c(Cl)c3)c2)on1
MIC (Escherichia coli; microbial growth, broth dilution; ATCC25922): > 64 µg/mL

Cc1ccc2nc(-c3cc(Br)ccc3O)[nH]c2c1
MIC (Staphylococcus aureus; microbial growth, broth dilution; ATCC43300 MRSA; drug-resistant strain): 128 µg/mL (≈ 422 µM)

COc1ncnc2c1ncn2[C@@H]1O[C@H](CO)[C@@H](O)[C@H]1O
IC50 (Severe acute respiratory syndrome coronavirus; plaque formation, inhibitor; Vero C1008): > 300 µM
